Test results published in ChEMBL document CHEMBL1275351, “Novel spirotetracyclic zwitterionic dual H(1)/5-HT(2A) receptor antagonists for the treatment of sleep disorders” (J Med Chem, 2010).

How the values were obtained:
[1] = biological target: 5-hydroxytryptamine receptor 2A (Rattus norvegicus, UniProt P14842); experiment: Displacement of [3H]ketanserin from 5HT2A receptor in Sprague-Dawley rat cortical membrane by liquid scintillation counting
In short: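 Cerebral cortex membranes from male Sprague-Dawley rats (200-250 g), 50 μg/well. Incubated with 1 nM [3H]ketanserin in 50 mM Tris-HCl, 10 mM MgCl2, pH 7.4, for 1 h at 37 °C with shaking. Filtered on PEI-soaked GF/B and counted by scintillation. Nonspecific binding with 10 μM mianserin. Ki by Cheng-Prusoff; mean of two experiments in duplicate.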

[2] = Half life in Sprague-Dawley rat at 1 mg/kg, iv and 3 mg/kg, po; assay type: ADME, organism-based; conditions: in vivo
In short: (§1)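 Male Sprague-Dawley rats, cassette dosing. Compounds were given as an iv bolus and as an oral suspension. Blood samples were taken at intervals up to 24 h, processed by protein precipitation and analysed by HPLC-MS/MS.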

Cytochrome P450 1A2 = biological target: T1, Cytochrome P450 1A2 (Homo sapiens, UniProt P05177); experiment: Inhibition of human CYP1A2 transfected in bactosome expression system by spectrofluorimetry; assay type: ADME
T1 sequence (P05177 whole entry): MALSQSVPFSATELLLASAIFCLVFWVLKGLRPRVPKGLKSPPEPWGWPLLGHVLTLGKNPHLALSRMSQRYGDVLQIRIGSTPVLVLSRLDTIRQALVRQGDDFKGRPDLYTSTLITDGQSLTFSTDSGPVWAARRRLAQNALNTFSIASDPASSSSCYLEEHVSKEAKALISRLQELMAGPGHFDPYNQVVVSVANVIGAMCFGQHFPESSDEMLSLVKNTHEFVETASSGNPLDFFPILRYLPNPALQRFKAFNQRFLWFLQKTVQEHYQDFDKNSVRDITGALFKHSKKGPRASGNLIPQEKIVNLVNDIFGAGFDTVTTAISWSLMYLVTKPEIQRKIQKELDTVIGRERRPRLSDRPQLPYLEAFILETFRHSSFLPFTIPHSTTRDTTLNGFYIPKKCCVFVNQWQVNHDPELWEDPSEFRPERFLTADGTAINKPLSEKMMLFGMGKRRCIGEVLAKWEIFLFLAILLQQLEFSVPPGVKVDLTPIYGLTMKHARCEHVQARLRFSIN
In short: (§2)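 Recombinant human CYP Bactosomes (0.1 mg/mL) in 50 mM phosphate buffer, pH 7.4. Compound at 0.1-10 μM was preincubated with fluorogenic substrate for 10 min at 37 °C, and the reaction was started with an NADPH regenerating system. Metabolite fluorescence was followed for 10 min. Substrates: 1A2 ethoxyresorufin 0.5 μM; 2C9 FCA 50 μM; 2C19 BMC 10 μM; 2D6 MMC 10 μM; 3A4 DEF 1 μM or 7-BQ 25 μM. Run in triplicate.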

[3] = Volume of distribution at steady state in Sprague-Dawley rat at 1 mg/kg, iv and 3 mg/kg, po; assay type: ADME, organism-based; conditions: in vivo, read-out: Vdss; in short: as §1
Cytochrome P450 2D6 = Cytochrome P450 2D6 (Homo sapiens, UniProt P10635); experiment: Inhibition of human CYP2D6 transfected in bactosome expression system by spectrofluorimetry; assay type: ADME; in short: as §2
Sequence of Cytochrome P450 2D6 (P10635 whole entry): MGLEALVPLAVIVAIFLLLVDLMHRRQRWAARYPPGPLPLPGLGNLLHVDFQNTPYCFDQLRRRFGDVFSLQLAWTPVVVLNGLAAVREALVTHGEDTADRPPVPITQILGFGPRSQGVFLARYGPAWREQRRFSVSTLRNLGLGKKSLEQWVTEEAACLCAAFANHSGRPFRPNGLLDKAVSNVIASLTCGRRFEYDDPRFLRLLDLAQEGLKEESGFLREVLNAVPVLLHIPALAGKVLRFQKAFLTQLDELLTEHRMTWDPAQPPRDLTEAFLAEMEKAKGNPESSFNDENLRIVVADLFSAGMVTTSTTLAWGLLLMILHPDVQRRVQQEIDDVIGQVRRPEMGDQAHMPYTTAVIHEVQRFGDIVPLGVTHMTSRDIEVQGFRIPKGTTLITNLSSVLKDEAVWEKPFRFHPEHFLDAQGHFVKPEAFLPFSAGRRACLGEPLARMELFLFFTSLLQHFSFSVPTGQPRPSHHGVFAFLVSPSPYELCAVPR

[4] = Ratio of drug level in brain to blood in Sprague-Dawley rat at 1 mg/kg, iv and 3 mg/kg, po; assay type: ADME, organism-based; conditions: read-out: BBR
In short: (§3)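 Male Sprague-Dawley rats, cassette dosing, iv bolus or oral suspension. Blood and brain levels were measured by protein precipitation and HPLC-MS/MS. Brain:blood ratio was taken from AUC0-8h after oral dosing, or at 1 h after iv dosing for one compound.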

[5] = Plasma concentration at Tmax in Sprague-Dawley rat hypnotic model at 10 mg/kg, po administered during active phase; assay type: ADME, organism-based; design: dose 10 mg/kg, route oral
[6] = Plasma concentration at Tmax in Sprague-Dawley rat hypnotic model at 1 mg/kg, po administered during active phase; assay type: ADME, organism-based; design: dose 1 mg/kg, route oral
[7] = Plasma concentration at Tmax in Sprague-Dawley rat hypnotic model at 3 mg/kg, po administered during active phase; assay type: ADME, organism-based; design: dose 3 mg/kg, route oral
Rattus norvegicus [8] = experiment: Ex vivo displacement of [3H]pyrilamine from histamine H1 receptor in Sprague-Dawley rat cerebral cortex at 10 mg/kg, po by imaging analysis; assay type: functional
In short: (§4)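 Rats were dosed orally (vehicle 0.5% HPMC) and brains removed 2 h later. 14 μm coronal sections were incubated with 1 nM [3H]pyrilamine in 50 mM Tris-HCl, pH 7.5, for 10 min at room temperature. Nonspecific binding with 10 μM pyrilamine. Phosphoimager read after 7 days; occupancy measured in cortex.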

Rattus norvegicus [9] = experiment: Ex vivo displacement of [3H]ketanserin from 5HT2A receptor in Sprague-Dawley rat cerebral cortex at 1 mg/kg, po by imaging analysis; assay type: functional
In short: as §4, with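 “[3H]ketanserin” for “[3H]pyrilamine”, “Tris-HCl with 10 mM MgCl2,” for “Tris-HCl,”, “mianserin.” for “pyrilamine.”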

Rattus norvegicus [10] = experiment: Ex vivo displacement of [3H]pyrilamine from histamine H1 receptor in Sprague-Dawley rat cerebral cortex at 1 mg/kg, po by imaging analysis; assay type: functional; in short: as §4
[11] = Cmax in Sprague-Dawley rat hypnotic model at 3 mg/kg, po administered during active phase measured after 2 hrs; assay type: ADME, organism-based; design: dose 3 mg/kg, route oral; conditions: in vivo
Rattus norvegicus [12] = experiment: Ex vivo displacement of [3H]ketanserin from 5HT2A receptor in Sprague-Dawley rat cerebral cortex at 3 mg/kg, po by imaging analysis; assay type: functional
In short: as §4, with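 “[3H]ketanserin” for “[3H]pyrilamine”, “Tris-HCl with 10 mM MgCl2,” for “Tris-HCl,”, “mianserin.” for “pyrilamine.”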

[13] = Oral bioavailability in Sprague-Dawley rat at 3 mg/kg; assay type: ADME, organism-based; conditions: in vivo; in short: as §1
[14] = biological target: 5-hydroxytryptamine receptor 2A (Homo sapiens, UniProt P28223); experiment: Antagonist activity at human 5HT2A receptor expressed in HEK cells assessed as inhibition of intracellular calcium accumulation by aequorin assay; assay type: functional, cell-based, HEK293
Sequence of 5-hydroxytryptamine receptor 2A (Homo sapiens, UniProt P28223) (P28223 whole entry): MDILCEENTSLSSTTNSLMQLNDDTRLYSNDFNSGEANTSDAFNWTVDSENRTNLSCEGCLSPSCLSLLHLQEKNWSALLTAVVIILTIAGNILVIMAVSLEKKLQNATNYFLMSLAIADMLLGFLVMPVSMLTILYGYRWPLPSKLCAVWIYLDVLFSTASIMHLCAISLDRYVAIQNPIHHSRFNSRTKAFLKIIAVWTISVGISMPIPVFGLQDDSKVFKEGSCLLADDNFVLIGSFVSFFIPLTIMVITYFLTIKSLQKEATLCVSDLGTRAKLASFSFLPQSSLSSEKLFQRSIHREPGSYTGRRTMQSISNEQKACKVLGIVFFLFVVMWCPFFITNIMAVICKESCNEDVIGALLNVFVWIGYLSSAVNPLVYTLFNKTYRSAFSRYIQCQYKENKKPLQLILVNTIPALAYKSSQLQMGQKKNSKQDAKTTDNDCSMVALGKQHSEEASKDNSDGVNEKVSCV

Rattus norvegicus [15] = experiment: Ex vivo displacement of [3H]ketanserin from 5HT2A receptor in Sprague-Dawley rat cerebral cortex at 10 mg/kg, po by imaging analysis; assay type: functional
In short: as §4, with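 “[3H]ketanserin” for “[3H]pyrilamine”, “Tris-HCl with 10 mM MgCl2,” for “Tris-HCl,”, “mianserin.” for “pyrilamine.”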

Rattus norvegicus [16] = experiment: Ex vivo displacement of [3H]pyrilamine from histamine H1 receptor in Sprague-Dawley rat cerebral cortex at 3 mg/kg, po by imaging analysis; assay type: functional; in short: as §4
[17] = Blood clearance in Sprague-Dawley rat at 1 mg/kg, iv and 3 mg/kg, po; assay type: ADME, organism-based; conditions: whole blood; in short: as §1
[18] = Oral bioavailability in Sprague-Dawley rat at 1 mg/kg; assay type: ADME, organism-based; conditions: in vivo; in short: as §1
[19] = Volume of distribution at steady state in Sprague-Dawley rat at 0.5 mg/kg, iv and 1 mg/kg, po; assay type: ADME, organism-based; conditions: in vivo, read-out: Vdss; in short: as §1
[20] = Ratio of drug level in brain to blood in Sprague-Dawley rat at 0.5 mg/kg, iv and 1 mg/kg, po; assay type: ADME, organism-based; conditions: read-out: BBR; in short: as §3
[21] = Half life in Sprague-Dawley rat at 0.5 mg/kg, iv and 1 mg/kg, po; assay type: ADME, organism-based; conditions: in vivo; in short: as §1
[22] = Blood clearance in Sprague-Dawley rat at 0.5 mg/kg, iv and 1 mg/kg, po; assay type: ADME, organism-based; conditions: whole blood; in short: as §1
[23] = Cmax in Sprague-Dawley rat hypnotic model at 1 mg/kg, po administered during active phase measured after 2 hrs; assay type: ADME, organism-based; design: dose 1 mg/kg, route oral; conditions: in vivo

Sequence of 5-hydroxytryptamine receptor 2A (Rattus norvegicus, UniProt P14842) (P14842 whole entry): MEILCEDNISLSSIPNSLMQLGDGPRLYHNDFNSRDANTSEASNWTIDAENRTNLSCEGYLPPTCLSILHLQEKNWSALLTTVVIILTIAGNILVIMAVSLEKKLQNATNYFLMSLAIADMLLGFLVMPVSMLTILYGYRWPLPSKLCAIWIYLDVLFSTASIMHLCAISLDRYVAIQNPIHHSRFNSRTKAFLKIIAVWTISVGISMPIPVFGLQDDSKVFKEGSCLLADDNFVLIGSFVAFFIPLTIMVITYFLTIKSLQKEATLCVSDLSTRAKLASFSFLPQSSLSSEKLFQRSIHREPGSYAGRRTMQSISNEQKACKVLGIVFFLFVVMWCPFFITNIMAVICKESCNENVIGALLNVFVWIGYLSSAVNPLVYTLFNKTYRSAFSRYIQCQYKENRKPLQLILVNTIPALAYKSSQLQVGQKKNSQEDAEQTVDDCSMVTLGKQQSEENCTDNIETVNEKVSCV

Row | Compound | Ki [1] [nM] | IC50 (Cytochrome P450 1A2) [nM] | IC50 (Cytochrome P450 2D6) [nM] | Cmax [5] [ng/mL] | Cmax [6] [ng/mL] | Cmax [7] [ng/mL] | Activity (Rattus norvegicus [8]) [%] | Activity (Rattus norvegicus [9]) [%] | Activity (Rattus norvegicus [10]) [%] | Activity (Rattus norvegicus [12]) [%] | Ki [14] [nM] | Activity (Rattus norvegicus [15]) [%] | Activity (Rattus norvegicus [16]) [%] | bioavailability [18] [%] | Vd [19] [L/kg] | Kp [20] | half-life [21] [h] | clearance [22] [mL/min/kg] | further results
1 | O=C(O)C1CN(C2CC[C@]3(Cc4ccccc4Cc4ccccc43)C2)C1 (some centres not stated) | 33.1 | > 10000 | > 10000 | 1220 | 127 | 417 | 66 | 0.9 | 16 | 24 | 15.8 | 47 | 45 |  |  |  |  |  | half-life [2]: 3.1 h; Vd [3]: 2.1 L/kg; Kp [4]: 0.1; Cmax [11]: 626 ng/mL; bioavailability [13]: 54%; clearance [17]: 9 mL/min/kg
2 | O=C(O)C1CN(C2CCC3(Cc4ccccc4Oc4ccccc43)C2)C1 (configuration not stated) | 33.9 | > 10000 | > 10000 |  |  |  |  |  |  |  | 31.6 |  |  | 100 | 1.9 | 0.2 | 1.9 | 13 | 
3 | O=C(O)C1CCN(C2CC[C@]3(Cc4ccccc4Cc4ccccc43)C2)CC1 (some centres not stated) | 33.9 | > 10000 | > 10000 | 755 | 119 | 303 | 55 | 0 | 30 | 5.6 | 79.4 | 18 | 35 | 65 | 2.9 | 0.5 | 1.9 | 21 | Cmax [23]: 216 ng/mL
